Drawing on ChEMBL document CHEMBL3098050, “Stereoselective total synthesis of a novel regiomer of herbarumin I and its cytotoxic and antimicrobial activities” (Bioorg Med Chem Lett, 2014), this text covers IC50 and MIC for three compounds.

Assay [1] deals with DU-145. Put plainly: Cytotoxicity against human DU145 cells by MTT assay. The class given is functional, cell-based. The method, boiled down:
(§1)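 MTT read-out (Mosmann method); absorbance dose–response curves plotted and IC50 calculated from them; each cell line's value is the mean of two independent experiments; doxorubicin as positive control.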
(Tetrazolium assays rely on reduction of a dye to a coloured formazan, in cell work by metabolically active cells.)

Assay [2] relates to HepG2. Put plainly: Cytotoxicity against human HepG2 cells by MTT assay. Type of assay: functional, cell-based. The method, boiled down:
as §1

Assay [3] relates to Staphylococcus aureus. Put plainly: Antimicrobial activity against Staphylococcus aureus MTCC 96 after 18 hrs by microtitre broth dilution method. Type of assay: functional. As to conditions: MTCC 96, 18 h. The method, boiled down:
(§2)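 Microtiter broth dilution; MIC per pathogen taken from four individual observations; ciprofloxacin as bacterial positive control.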

Assay [4] relates to MDA-MB-231. Put plainly: Cytotoxicity against human MDA-MB-231 cells by MTT assay. Type of assay: functional, cell-based. Put shortly: as §1
Assay [5] concerns A549. Put plainly: Cytotoxicity against human A549 cells by MTT assay. The class given is functional, cell-based. Put shortly: as §1
The test system of assay [6] is Raoultella planticola. Briefly: Antimicrobial activity against Klebsiella planticola MTCC 530 after 18 hrs by microtitre broth dilution method. As to conditions: MTCC 530, 18 h. Type of assay: functional. Put shortly: as §2
(Dilution methods test growth across graded concentrations, often in twofold steps.)

Assay [7] concerns COLO 205. Briefly: Cytotoxicity against human COLO205 cells by MTT assay. Type of assay: functional, cell-based. Put shortly: as §1
The subject of assay [8] is Bacillus subtilis. Briefly: Antimicrobial activity against Bacillus subtilis MTCC 121 after 18 hrs by microtitre broth dilution method. Type of assay: functional. The settings on record: MTCC 121, 18 h. Put shortly:
as §2

The subject of assay [9] is Pseudomonas aeruginosa. Briefly: microbe, parasite or virus in culture. As to conditions: MTCC 2453, 18 h.
Assay [10] relates to Escherichia coli. Put plainly: microbe, parasite or virus in culture. As to conditions: MTCC 739, 18 h.

≈ marks a conversion by molar mass, not a printed value.

For orientation: IC50 means the concentration that gives 50% inhibition. Take `CCC[C@H]1OC(=O)[C@H](O)CC/C=C/C[C@@H]1O`: the IC50 in assay [1] was determined as 8.9 µM; in [2], 9.1 µM; in assay [4] it was 6.2 µM; in assay [5], 8.1 µM; in assay [7], 5100 nM. Besides, the MIC in assay [3] was found to be 7.8 µg/mL (≈ 34.2 µM); in assay [6], 15.6 µg/mL (≈ 68.3 µM); in assay [8], 15.6 µg/mL (≈ 68.3 µM).
`O=C(O)c1cn(C2CC2)c2cc(N3CCNCC3)c(F)cc2c1=O` [CIPROFLOXACIN]: the MIC in [3], in [9], in assay [10], in [6] and in assay [8] was 0.9 µg/mL (≈ 2.72 µM) each time.
As to `COc1cccc2c1C(=O)c1c(O)c3c(c(O)c1C2=O)C[C@@](O)(C(=O)CO)C[C@@H]3O[C@H]1C[C@H](N)[C@H](O)[C@H](C)O1` [DOXORUBICIN], the IC50 was 0.6 µM in [1] and 500 nM in assay [7].
